In brackets after ≈: the same amount, converted by molar mass. *1 amine or outer side, *2 acyl side, *3 side chain or, on linkers, in order; H or OH if unused. Where a SMILES comes first, the peptide text is derived from it. Bridges are numbered along the chain shown (N, C = ends). [ ]: non-standard residue; d: D form. The star is where a group is joined. hTyr(3S-OH,4S-OH,3'-OSO3H) = N[C@H](C(=O)O)[C@H](O)[C@@H](O)c1ccc(O)c(OS(=O)(=O)O)c1; pTerphenylCO(4''-OnC5H11) = CCCCCOc1ccc(-c2ccc(-c3ccc(C(=O)*)cc3)cc2)cc1; Orn(4R-OH,5R-OH) = O=C([C@H](C[C@@H](O)[C@@H](O)N[*:3])N[*:1])[*:2]; hTyr(3S-OH,4S-OH) = N[C@H](C(=O)O)[C@H](O)[C@@H](O)c1ccc(O)cc1; Pro(3S-OH,4S-Me) = C[C@H]1CN[C@H](C(=O)O)[C@H]1O; X1 = CCCCCOc1ccc(-c2cc(-c3ccc(C(=O)*)cc3)no2)cc1; Gln(3R-OH) = NC(=O)C[C@@H](O)[C@H](N)C(=O)O; Hyp = O=C(O)[C@@H]1C[C@@H](O)CN1
Experiments:
[1] = Ratio of AUC (0 to infinity) in F344 rat liver to AUC (0 to infinity) in F344 rat plasma at 5 mg/kg, iv administered as single bolus dose; format: ADME, organism-based; design: dose 5 mg/kg, route intravenous; conditions: liver and plasma
How it was run: (§1)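 Male F344 rats, 10–11 weeks old, 223.6–243.8 g, given a single IV dose of [¹⁴C]-labelled drug over about 5 min. Tissue and plasma sampled predose and at 0.083–72 h, n = 3 per time point. Parent drug measured by HPLC-UV; tissue LLOQ 220 ng/g, plasma LLOQ 20 ng/ml. AUC0-∞ by noncompartmental analysis of the composite mean profile; ratio is tissue AUC over plasma AUC.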

[2] = Ratio of AUC (0 to infinity) in F344 rat lung to AUC (0 to infinity) in F344 rat plasma at 5 mg/kg, iv administered as single bolus dose; format: ADME, organism-based; design: dose 5 mg/kg, route intravenous; conditions: lung and plasma; how it was run: as §1
[3] = Ratio of AUC (0 to infinity) in F344 rat kidney to AUC (0 to infinity) in F344 rat plasma at 5 mg/kg, iv administered as single bolus dose; format: ADME, organism-based; design: dose 5 mg/kg, route intravenous; conditions: kidney and plasma; how it was run: as §1
[4] = Ratio of AUC in rat lung to AUC in rat plasma at 1 mg/kg, iv; format: ADME, organism-based; design: dose 1 mg/kg, route intravenous; conditions: lung and plasma, read-out: Ratio AUC
[5] = Ratio of AUC in rat kidney to AUC in rat plasma at 1 mg/kg, iv; format: ADME, organism-based; design: dose 1 mg/kg, route intravenous; conditions: kidney and plasma, read-out: Ratio AUC
[6] = Ratio of AUC in rat liver to AUC in rat plasma at 1 mg/kg, iv; format: ADME, organism-based; design: dose 1 mg/kg, route intravenous; conditions: liver and plasma, read-out: Ratio AUC
Candida = test: Antifungal activity against Candida sp.; format: functional
Aspergillus fumigatus = test: Antifungal activity against Aspergillus fumigatus; format: functional
Aspergillus flavus = test: Antifungal activity against Aspergillus flavus; format: functional
[7] = Total body clearance in F344 rat at 5 mg/kg, iv administered as single bolus dose; format: ADME, organism-based; design: dose 5 mg/kg, route intravenous; conditions: in vivo
How it was run: (§2)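 F344 males, 10 to 11 weeks old and 223.6 to 243.8 g, got a single 5 mg/kg iv dose of [14C]anidulafungin over about 5 min. Plasma and tissues were collected predose and at 0.083 to 72 h, n = 3 per time point. Parent drug was quantified by HPLC-UV, with LLOQ/ULOQ of 20/5,120 ng/ml in plasma and 220/56,320 ng/g in tissue. Noncompartmental parameters came from a composite mean concentration-time profile.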

[8] = Volume of distribution in F344 rat at 5 mg/kg, iv administered as single bolus dose; format: ADME, organism-based; design: dose 5 mg/kg, route intravenous; conditions: in vivo; how it was run: as §2

CC[C@H](C)C[C@H](C)CCCCCCCCC(=O)N[C@H]1C[C@@H](O)[C@@H](NCCN)NC(=O)[C@@H]2[C@@H](O)CCN2C(=O)[C@H]([C@H](O)CCN)NC(=O)[C@H]([C@H](O)[C@@H](O)c2ccc(O)cc2)NC(=O)[C@@H]2C[C@@H](O)CN2C(=O)[C@H]([C@@H](C)O)NC1=O [CASPOFUNGIN]
Kp [1]: 12.4
Kp [2]: 10.4
Kp [3]: 10.7

CCCCCOc1ccc(-c2cc(-c3ccc(C(=O)N[C@H]4C[C@@H](O)[C@@H](O)NC(=O)[C@@H]5[C@@H](O)[C@@H](C)CN5C(=O)[C@H]([C@H](O)CC(N)=O)NC(=O)[C@H]([C@H](O)[C@@H](O)c5ccc(O)c(OS(=O)(=O)O)c5)NC(=O)[C@@H]5C[C@@H](O)CN5C(=O)[C@H]([C@@H](C)O)NC4=O)cc3)no2)cc1 [MICAFUNGIN] (X1-[Orn(4R-OH,5R-OH)]T[Hyp][hTyr(3S-OH,4S-OH,3'-OSO3H)][Gln(3R-OH)][Pro(3S-OH,4S-Me)]; lactam 1-C)
Kp [4]: 3.6
Kp [5]: 3.2
Kp [6]: 7.8

CCCCCOc1ccc(-c2ccc(-c3ccc(C(=O)N[C@H]4C[C@@H](O)[C@@H](O)NC(=O)[C@@H]5[C@@H](O)[C@@H](C)CN5C(=O)[C@H]([C@@H](C)O)NC(=O)[C@H]([C@H](O)[C@@H](O)c5ccc(O)cc5)NC(=O)[C@@H]5C[C@@H](O)CN5C(=O)[C@H]([C@@H](C)O)NC4=O)cc3)cc2)cc1 [ANIDULAFUNGIN] ({pTerphenylCO(4''-OnC5H11)}-[Orn(4R-OH,5R-OH)]T[Hyp][hTyr(3S-OH,4S-OH)]T[Pro(3S-OH,4S-Me)]; lactam 1-C)
MIC90 (Candida): 0.06 µg/mL (≈ 0.0526 µM)
MIC90 (Aspergillus fumigatus): 0.03 µg/mL (≈ 0.0263 µM)
MIC90 (Aspergillus flavus): 0.08 µg/mL (≈ 0.0702 µM)
clearance [7]: 1.4 mL/min/kg
Vd [8]: 2.2 L/kg
